Data set [1] concerns the target Hepatocyte growth factor receptor (Homo sapiens, UniProt P08581). In words: Inhibition of recombinant c-met by HTRF assay. (In general: Time-resolved FRET reads energy transfer from a long-lived donor to a nearby acceptor.)
For the next data set, the system named is SNU-5. The data set is described as follows: Growth inhibition of c-met-amplified human SNU5 cells after 72 hrs by MTS assay. Format: functional. To be noted: SNU-5, 72 h.
Data set [2] is described as follows: Growth inhibition of c-met-amplified human Hs 746T cells after 72 hrs by MTS assay. Format: functional. To be noted: Hs746T. (Tetrazolium dyes change colour on reduction, which living cells bring about.)
A further data set deals with MKN-45. The data set is described as follows: Growth inhibition of c-met-amplified human MKN45 cells after 72 hrs by MTS assay. Format: functional. The settings on record: MKN-45, 72 h.
For another data set, the system named is NCI-N87. In words: Growth inhibition of c-met-independent human NCI-N87 cells after 72 hrs by MTS assay. Format: functional. To be noted: NCI-N87, 72 h.
The target in another data set is T1, Aurora kinase A (Homo sapiens, UniProt O14965).
T1 sequence (O14965 whole entry): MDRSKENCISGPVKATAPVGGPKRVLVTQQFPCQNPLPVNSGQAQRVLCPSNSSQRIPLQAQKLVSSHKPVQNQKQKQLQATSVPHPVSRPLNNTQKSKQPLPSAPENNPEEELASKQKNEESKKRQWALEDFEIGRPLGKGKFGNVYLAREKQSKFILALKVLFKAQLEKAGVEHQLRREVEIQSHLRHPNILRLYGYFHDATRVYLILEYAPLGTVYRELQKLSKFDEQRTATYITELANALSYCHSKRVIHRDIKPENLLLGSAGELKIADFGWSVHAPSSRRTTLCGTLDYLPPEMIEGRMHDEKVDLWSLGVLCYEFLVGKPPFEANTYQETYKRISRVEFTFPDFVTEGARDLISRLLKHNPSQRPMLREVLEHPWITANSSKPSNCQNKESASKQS
The data set is described as follows: Inhibition of AurA.

In data set [3] the target is High affinity nerve growth factor receptor (Homo sapiens, UniProt P04629). The data set is described as follows: Inhibition of TRKA.
Data set [4] deals with Macrophage-stimulating protein receptor (Homo sapiens, UniProt Q04912). The data set is described as follows: Inhibition of RON.
The target of data set [5] is T2, Receptor-type tyrosine-protein kinase FLT3 (Homo sapiens, UniProt P36888).
T2 sequence (P36888 whole entry): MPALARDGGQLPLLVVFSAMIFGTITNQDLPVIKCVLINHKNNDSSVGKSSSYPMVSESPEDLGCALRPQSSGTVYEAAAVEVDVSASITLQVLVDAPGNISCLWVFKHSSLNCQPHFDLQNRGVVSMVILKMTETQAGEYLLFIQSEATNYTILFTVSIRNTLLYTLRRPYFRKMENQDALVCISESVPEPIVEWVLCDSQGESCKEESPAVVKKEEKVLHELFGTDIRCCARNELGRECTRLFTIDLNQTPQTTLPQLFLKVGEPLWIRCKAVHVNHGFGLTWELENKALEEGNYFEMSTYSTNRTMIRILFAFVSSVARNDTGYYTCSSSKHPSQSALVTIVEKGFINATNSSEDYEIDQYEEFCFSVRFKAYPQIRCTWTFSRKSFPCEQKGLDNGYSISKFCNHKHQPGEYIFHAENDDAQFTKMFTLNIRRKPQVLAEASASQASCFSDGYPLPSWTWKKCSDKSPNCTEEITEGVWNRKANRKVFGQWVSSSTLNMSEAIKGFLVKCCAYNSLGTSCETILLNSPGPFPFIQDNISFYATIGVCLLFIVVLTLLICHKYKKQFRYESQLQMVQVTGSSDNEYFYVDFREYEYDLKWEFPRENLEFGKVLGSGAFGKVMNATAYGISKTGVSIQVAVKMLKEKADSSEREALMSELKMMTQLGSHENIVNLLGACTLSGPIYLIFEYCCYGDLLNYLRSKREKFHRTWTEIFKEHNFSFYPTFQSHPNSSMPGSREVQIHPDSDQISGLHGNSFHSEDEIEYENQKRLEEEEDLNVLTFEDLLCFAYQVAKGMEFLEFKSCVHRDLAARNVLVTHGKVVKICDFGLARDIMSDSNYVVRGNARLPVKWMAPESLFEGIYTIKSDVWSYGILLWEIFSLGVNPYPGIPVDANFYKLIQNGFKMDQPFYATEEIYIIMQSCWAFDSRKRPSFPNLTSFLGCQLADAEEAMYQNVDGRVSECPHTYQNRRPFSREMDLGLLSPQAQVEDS
In words: Inhibition of FLT3.

A short description of data set [6]: Cmax in rat at 10 mg/kg, po. Format: ADME, organism-based. More on the design: dose 10 mg/kg, route oral. The settings on record: in vivo. Put shortly:
(§1)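 Rat pharmacokinetics: 10 mg/kg dose given, three rats per group.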

The nature of data set [7]: AUC in rat at 10 mg/kg, iv. Format: ADME, organism-based. More on the design: dose 10 mg/kg, route intravenous. The settings on record: plasma. The method in brief:
as §1

Data set [8] in a line: AUC in rat at 10 mg/kg, po. Format: ADME, organism-based. To be noted: plasma. Details: dose 10 mg/kg, route oral. The method in brief: as §1
Data set [9] in a line: Volume of distribution at steady state in rat at 10 mg/kg, iv. Format: ADME, organism-based. Details: dose 10 mg/kg, route intravenous. The settings on record: in vivo, read-out: Vdss. Put shortly: as §1
Data set [10] can be described thus: Oral bioavailability in rat at 10 mg/kg. Format: ADME, organism-based. To be noted: in vivo. Put shortly:
as §1

The nature of data set [11]: Clearance in rat at 10 mg/kg, iv. Details: dose 10 mg/kg, route intravenous. The settings on record: in vivo. Format: ADME, organism-based. The method in brief: as §1

Chain of Hepatocyte growth factor receptor (P08581 whole entry): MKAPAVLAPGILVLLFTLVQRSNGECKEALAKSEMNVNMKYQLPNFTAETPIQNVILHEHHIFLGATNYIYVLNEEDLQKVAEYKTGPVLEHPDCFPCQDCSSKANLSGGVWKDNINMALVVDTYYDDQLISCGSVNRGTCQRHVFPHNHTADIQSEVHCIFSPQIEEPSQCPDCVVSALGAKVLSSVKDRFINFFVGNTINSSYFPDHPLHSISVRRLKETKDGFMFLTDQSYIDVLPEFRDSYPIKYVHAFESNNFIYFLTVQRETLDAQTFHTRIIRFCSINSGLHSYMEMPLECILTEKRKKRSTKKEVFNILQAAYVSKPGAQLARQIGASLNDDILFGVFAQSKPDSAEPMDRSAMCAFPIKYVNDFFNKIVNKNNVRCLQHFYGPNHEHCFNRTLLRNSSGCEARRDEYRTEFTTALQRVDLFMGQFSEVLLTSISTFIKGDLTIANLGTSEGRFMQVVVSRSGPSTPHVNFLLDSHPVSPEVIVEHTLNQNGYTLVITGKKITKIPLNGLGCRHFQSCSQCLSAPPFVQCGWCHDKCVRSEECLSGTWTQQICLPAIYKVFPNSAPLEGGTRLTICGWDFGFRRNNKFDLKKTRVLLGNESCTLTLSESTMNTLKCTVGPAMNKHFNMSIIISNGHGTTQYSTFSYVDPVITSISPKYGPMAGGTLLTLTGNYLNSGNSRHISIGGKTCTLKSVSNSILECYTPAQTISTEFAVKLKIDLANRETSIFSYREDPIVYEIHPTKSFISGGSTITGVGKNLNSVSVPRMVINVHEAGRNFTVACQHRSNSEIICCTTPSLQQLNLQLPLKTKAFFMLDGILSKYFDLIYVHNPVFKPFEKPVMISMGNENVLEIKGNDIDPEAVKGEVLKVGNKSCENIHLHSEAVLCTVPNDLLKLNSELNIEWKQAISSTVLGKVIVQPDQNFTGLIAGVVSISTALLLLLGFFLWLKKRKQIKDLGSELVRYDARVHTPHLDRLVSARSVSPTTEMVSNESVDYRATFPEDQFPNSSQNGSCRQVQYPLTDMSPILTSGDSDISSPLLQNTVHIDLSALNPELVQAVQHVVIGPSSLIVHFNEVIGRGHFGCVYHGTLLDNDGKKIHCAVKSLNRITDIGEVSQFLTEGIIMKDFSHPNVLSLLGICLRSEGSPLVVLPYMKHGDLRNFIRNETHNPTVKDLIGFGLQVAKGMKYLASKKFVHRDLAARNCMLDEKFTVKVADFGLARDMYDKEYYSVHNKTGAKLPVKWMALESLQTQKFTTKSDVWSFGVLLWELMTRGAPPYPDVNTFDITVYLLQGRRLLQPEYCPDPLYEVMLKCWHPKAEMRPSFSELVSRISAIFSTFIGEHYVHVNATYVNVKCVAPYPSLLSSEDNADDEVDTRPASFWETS
Chain of High affinity nerve growth factor receptor (P04629 whole entry): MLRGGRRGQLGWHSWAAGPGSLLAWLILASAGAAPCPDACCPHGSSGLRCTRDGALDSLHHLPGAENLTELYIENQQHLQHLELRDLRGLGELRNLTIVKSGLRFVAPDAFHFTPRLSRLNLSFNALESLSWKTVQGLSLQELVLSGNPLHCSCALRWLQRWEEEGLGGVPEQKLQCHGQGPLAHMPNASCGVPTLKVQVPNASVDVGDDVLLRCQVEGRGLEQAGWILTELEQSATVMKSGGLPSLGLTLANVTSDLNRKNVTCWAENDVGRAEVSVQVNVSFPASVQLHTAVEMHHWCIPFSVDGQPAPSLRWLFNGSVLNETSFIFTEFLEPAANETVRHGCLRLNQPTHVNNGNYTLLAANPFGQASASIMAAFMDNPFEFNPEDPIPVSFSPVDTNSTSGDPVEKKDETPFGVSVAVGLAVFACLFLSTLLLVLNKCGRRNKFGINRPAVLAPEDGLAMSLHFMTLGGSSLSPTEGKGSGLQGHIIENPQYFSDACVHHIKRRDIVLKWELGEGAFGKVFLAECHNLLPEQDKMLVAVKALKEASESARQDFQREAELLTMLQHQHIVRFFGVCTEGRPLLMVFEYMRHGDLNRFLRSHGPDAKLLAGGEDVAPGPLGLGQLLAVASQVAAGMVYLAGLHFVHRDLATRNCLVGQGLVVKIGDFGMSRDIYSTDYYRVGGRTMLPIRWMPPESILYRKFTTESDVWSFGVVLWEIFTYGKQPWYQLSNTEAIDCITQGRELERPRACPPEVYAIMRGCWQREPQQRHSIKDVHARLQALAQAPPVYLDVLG
Chain of Macrophage-stimulating protein receptor (Q04912 25-304 limits assumed): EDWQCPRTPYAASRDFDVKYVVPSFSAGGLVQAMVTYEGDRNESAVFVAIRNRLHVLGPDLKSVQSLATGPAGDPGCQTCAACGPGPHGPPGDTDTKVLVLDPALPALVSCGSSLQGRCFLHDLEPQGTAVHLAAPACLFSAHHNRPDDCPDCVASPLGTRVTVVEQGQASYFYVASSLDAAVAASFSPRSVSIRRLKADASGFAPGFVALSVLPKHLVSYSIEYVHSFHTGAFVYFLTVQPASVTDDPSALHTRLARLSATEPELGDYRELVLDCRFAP
Chain of Macrophage-stimulating protein receptor (Q04912 310-1400 limits assumed): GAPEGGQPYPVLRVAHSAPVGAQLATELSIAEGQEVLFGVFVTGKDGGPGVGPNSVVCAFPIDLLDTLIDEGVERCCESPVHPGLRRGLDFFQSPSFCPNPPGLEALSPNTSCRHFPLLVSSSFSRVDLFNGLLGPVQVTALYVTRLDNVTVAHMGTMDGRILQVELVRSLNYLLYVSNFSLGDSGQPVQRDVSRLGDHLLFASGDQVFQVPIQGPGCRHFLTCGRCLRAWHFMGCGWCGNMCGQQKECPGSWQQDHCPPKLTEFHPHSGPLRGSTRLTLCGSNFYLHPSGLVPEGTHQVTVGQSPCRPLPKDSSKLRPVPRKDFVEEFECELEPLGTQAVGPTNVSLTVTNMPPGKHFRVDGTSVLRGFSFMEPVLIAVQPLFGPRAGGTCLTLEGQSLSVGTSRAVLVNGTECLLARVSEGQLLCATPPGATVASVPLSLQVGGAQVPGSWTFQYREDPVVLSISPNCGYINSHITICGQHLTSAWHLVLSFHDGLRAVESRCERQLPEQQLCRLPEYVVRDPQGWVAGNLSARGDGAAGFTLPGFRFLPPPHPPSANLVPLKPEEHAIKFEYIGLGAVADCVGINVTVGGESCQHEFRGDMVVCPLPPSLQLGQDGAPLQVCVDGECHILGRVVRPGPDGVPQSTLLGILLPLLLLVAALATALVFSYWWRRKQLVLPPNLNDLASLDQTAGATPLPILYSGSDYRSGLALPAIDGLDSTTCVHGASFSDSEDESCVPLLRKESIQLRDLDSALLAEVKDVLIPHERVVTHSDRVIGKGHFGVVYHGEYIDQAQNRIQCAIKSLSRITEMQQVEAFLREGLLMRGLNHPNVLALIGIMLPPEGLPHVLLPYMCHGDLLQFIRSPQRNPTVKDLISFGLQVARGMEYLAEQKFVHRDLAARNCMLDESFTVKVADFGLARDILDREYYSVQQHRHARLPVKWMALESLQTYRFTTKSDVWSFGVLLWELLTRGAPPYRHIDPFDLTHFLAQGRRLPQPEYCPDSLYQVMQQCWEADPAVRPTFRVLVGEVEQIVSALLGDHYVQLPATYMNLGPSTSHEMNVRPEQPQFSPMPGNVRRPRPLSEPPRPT

On to `O=c1[nH]ccc2c(Cc3nnc4ccc(-c5cnn(C6CCNCC6)c5)nn34)cccc12`, for which the IC50 (commonly the concentration that gives 50% inhibition) in [1] was 27 nM.

As to `O=c1[nH]ccc2c(Cc3nnc4ccc(-c5csc6ccccc56)nn34)cccc12`, the IC50 in data set [1] is 14 nM.

In the case of `O=c1[nH]ccc2c(Cc3nnc4ccc(-c5cccnc5)nn34)cccc12`, the GI50 (in general, the concentration giving 50% growth inhibition) with SNU-5 is 450 nM; in data set [2], 400 nM; with MKN-45, 420 nM; in the data set with NCI-N87, > 10000 nM. Moreover, in data set [1], the IC50 was 5 nM.

For the compound `O=c1[nH]ccc2c(Cc3nnc4ccc(N5CCCC5)nn34)cccc12`, the IC50 in [1] came to 27 nM.

With `Cn1cc(-c2ccc3nnc(Cc4cccc5c(=O)[nH]ccc45)n3n2)cn1`, the IC50 is > 10000 nM against Aurora kinase A; > 10000 nM in data set [3]; > 10000 nM in data set [4]; 2 nM in [1]; > 10000 nM in [5]. In addition, the GI50 in the data set on SNU-5 is 690 nM; in data set [2] it was 64 nM; in the data set on MKN-45 it was 130 nM; in the data set on NCI-N87 it was > 10000 nM.

As for `O=c1[nH]ccc2c(Cc3nnc4ccc(-c5cccc([N+](=O)[O-])c5)nn34)cccc12`, the IC50 in [1] is 4 nM.

Turning to `Cc1ccccc1-c1ccc2nnc(Cc3cccc4c(=O)[nH]ccc34)n2n1`, in [1], the IC50 amounted to 72 nM.

Regarding `O=c1[nH]ccc2c(Cc3nnc4ccc(-c5cccc(F)c5)nn34)cccc12`, the GI50 is 52 nM with SNU-5, 130 nM in [2], 42 nM in the data set on MKN-45 and > 10000 nM in the data set with NCI-N87. Also, in data set [1], the IC50 is 3 nM.

As for `N#Cc1cccc(-c2ccc3nnc(Cc4cccc5c(=O)[nH]ccc45)n3n2)c1`, the GI50 was 120 nM in the data set with SNU-5, 59 nM in [2], 36 nM in the data set with MKN-45 and > 10000 nM in the data set on NCI-N87. Also, the IC50 in data set [1] was found to be 3 nM.

With `O=c1[nH]ccc2c(Cc3nnc4ccc(-c5ccsc5)nn34)cccc12`, the GI50 with SNU-5 is 56 nM; in data set [2], 170 nM; in the data set with MKN-45 it was 32 nM; in the data set with NCI-N87, > 10000 nM. In addition, the IC50 in [1] was 4 nM.

Regarding `O=c1[nH]ccc2c(Cc3nnc4ccc(-c5cccc(O)c5)nn34)cccc12`, the GI50 with SNU-5 was 1100 nM; in data set [2], 600 nM; in the data set with MKN-45, 470 nM; with NCI-N87, > 10000 nM. For the same compound, the IC50 in data set [1] amounted to 3 nM.

As to `O=c1[nH]ccc2c(Cc3nnc4ccc(-c5cn[nH]c5)nn34)cccc12`, the IC50 in [1] worked out at 5 nM.

As to `CCn1ccc2c(Cc3nnc4ccc(-c5cccc(F)c5)nn34)cccc2c1=O`, the IC50 in data set [1] is 72 nM.

Consider `O=c1[nH]ccc2c(Cc3nnc4ccc(N5CCCCC5)nn34)cccc12`, for which, in [1], the IC50 was determined as 29 nM.

As to `COc1cccc(-c2ccc3nnc(Cc4cccc5c(=O)[nH]ccc45)n3n2)c1`, the GI50 with SNU-5 is 130 nM; in data set [2], 100 nM; with MKN-45, 95 nM; in the data set on NCI-N87, > 10000 nM. Further, the IC50 in [1] turned out to be 5 nM.

With `Cn1ccc2c(Cc3nnc4ccc(-c5cccc(F)c5)nn34)cccc2c1=O`, the half-inhibitory concentration (IC50) in [1] is 73 nM.

`O=c1[nH]ccc2c(Cc3nnc4ccc(-c5cnn(CCO)c5)nn34)cccc12`: the IC50 in data set [1] stood at 2 nM.

As to `O=c1[nH]ccc2c(Cc3nnc4ccc(-c5ccccc5Cl)nn34)cccc12`, the IC50 in [1] stood at 4 nM.

With `O=c1[nH]ccc2c(Cc3nnc4ccc(-c5ccccc5)nn34)cccc12`, the concentration in data set [6] peaked (Cmax) at 300 ng/mL. The IC50 against Aurora kinase A is > 10000 nM; in data set [3] it was > 10000 nM; in [4], > 10000 nM; in data set [1], 3 nM; in [5], > 10000 nM. In addition, the GI50 in the data set with SNU-5 was 59 nM; in data set [2], 71 nM; in the data set on MKN-45 it was 38 nM; in the data set on NCI-N87 it was > 10000 nM. For the same compound, the exposure (AUC) (in general, the area under the concentration-time curve, a measure of exposure) in data set [7] turned out to be 11200 ng·h/mL; in data set [8] it was 3900 ng·h/mL. Moreover, the Vd in data set [9] came out at 6.4 L/kg. In addition, the bioavailability – broadly, dose-corrected exposure relative to a reference, in per cent – in data set [10] worked out at 35%. Besides, the clearance (commonly the rate of elimination divided by the concentration) in [11] is 13.3 mL/min/kg.

With `O=c1[nH]ccc2c(Cc3nnc4ccc(-c5cccc(Cl)c5)nn34)cccc12`, the GI50 with SNU-5 is 19 nM; in [2], 53 nM; with MKN-45, 11 nM; with NCI-N87 it was > 10000 nM. For the same compound, the IC50 in data set [1] was found to be 7 nM.

(Values after ChEMBL document CHEMBL1921685, “Design and synthesis of triazolopyridazines substituted with methylisoquinolinone as selective c-Met kinase inhibitors” (Bioorg Med Chem Lett, 2011).)
